Assay results published in PMC9884082 (Journal of Medicinal Chemistry, 2023).

How the values were obtained:
HT-29 monolayer culture = assay: Cell proliferation; type: cell-based, human; details: MTT, 60-72 h
Method in brief: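 HT-29 cells kept as monolayers in DMEM:F-12 with 10% FBS and 1% penicillin/streptomycin, passaged before 70% confluence. About 2.5 × 10³ cells/well were incubated overnight (37 °C, 5% CO₂), then exposed to test compound for 60–72 h. MTT (5 mg/mL stock in PBS) was added for 2–3 h and crystals dissolved in DMSO. A590 was read and growth expressed as percent of vehicle; ≥3 replicates.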

[1] = test system: pooled normal human plasma; assay: Human plasma clotting time; type: biochemical; details: ∼34 to ∼68 s
Method in brief: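 APTT was run in a fibrometer by one-stage recalcification. Test compound was mixed with citrated pooled normal human plasma and prewarmed APTT reagent (ellagic acid). After 4 min at 37 °C, clotting was started with prewarmed 25 mM CaCl₂ and time to clot recorded. A quadratic trend line fitted to the data gave the concentration doubling clotting time.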

[2] = Mouse tail bleeding study; type: in vivo, wild-type ICR mice; details: IV; NSGMs 1–100 mg/kg, enoxaparin 224 μg/kg
[3] = test system: CD133+/CXCR4+ (Dual Hi) HT-29 xenografts; assay: Dual Hi HT-29 xenograft after FUOX enrichment, IP G5C or FUOX; type: in vivo, NCr nude mice; details: G5C 100 mg/kg IP; FUOX IP weekly
Method in brief: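 1 × 10⁵ FACS-sorted CD133⁺/CXCR4⁺ HT-29 cells were injected subcutaneously into NCr nude mice. Palpable tumors were enriched in vivo with 25 mg/kg 5-fluorouracil plus 2 mg/kg oxaliplatin IP weekly for 3 weeks. Mice were then randomized to vehicle, the same regimen continued, or test compound 100 mg/kg IP three times/week (14 doses). Tumors (n = 2/group) were dissociated into single cells and 1–3° spheroids (50–150 μm) counted in low-adhesion EGF/FGF stem cell medium.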

[4] = Preliminary half-life experiments; type: in vivo; details: data not shown

Compound: CC(C)CCC[C@@H](C)[C@H]1CC[C@H]2[C@@H]3CC=C4C[C@@H](OCCCCCOc5cc(-c6oc7cc(OS(=O)(=O)[O-])cc(OCCCOc8cc(OS(=O)(=O)[O-])cc9oc(-c%10ccc(OS(=O)(=O)[O-])c(OS(=O)(=O)[O-])c%10)c(OS(=O)(=O)[O-])c(=O)c89)c7c(=O)c6OS(=O)(=O)[O-])ccc5OS(=O)(=O)[O-])CC[C@]4(C)[C@H]3CC[C@]12C.[Na+].[Na+].[Na+].[Na+].[Na+].[Na+].[Na+] [G5C, Sodium 4-(5-(3-((2-(3-((5-(((8S,9S,10R,13R,14S,17R)-10,13-Dimethyl-17-((R)-6-methylheptan-2-yl)-2,3,4,7,8,9,10,11,12,13,14,15,16,17-tetradecahydro-1H-cyclopenta[a]phenanthren-3-yl)oxy)pentyl)oxy)-4-(sulfonatooxy)phenyl)-4-oxo-3,7-bis(sulfonatooxy)-4H-chromen-5-yl)oxy)propoxy)-4-oxo-3,7-bis(sulfonatooxy)-4H-chromen-2-yl)-1,2-phenylene Bis(sulfate)]
- cytotoxicity under monolayer conditions (HT-29 monolayer culture): essentially benign toward monolayer cancer cell culture even at ∼400 μM
- concentration required for 2-fold increase in APTT [1]: ~200 µM
- blood loss, tail bleeding [2]: did not exhibit much tail bleeding phenotype
- ex vivo 3° spheroid growth from xenograft cells [3]: maintain inhibition
- increase in half-life over G2.2 [4]: ~50%
